Converted amounts (≈) assume the structure as drawn.
Columns and labels:
[1] = Tmax in CD-1 mouse at 30 mg/kg, po; type: ADME, organism-based; parameters: dose 30 mg/kg, route oral; details: in vivo
How it was run: (§1)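 Male CD-1 mice given a single oral dose of 30 mg/kg. Vehicle was 10% Pluronic F68, 30% HPBCD and 60% water, pH adjusted to 10.0 with NaOH for most compounds or to 2.5 with methanesulfonic acid for one. Mean plasma PK parameters were reported.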

[2] = AUC (0 to infinity) in CD-1 mouse at 30 mg/kg, po; type: ADME, organism-based; parameters: time infinity, dose 30 mg/kg, route oral; details: plasma; how it was run: as §1
[3] = Cmax in CD-1 mouse at 30 mg/kg, po; type: ADME, organism-based; parameters: dose 30 mg/kg, route oral; details: in vivo; how it was run: as §1
[4] = Half life in rat at 0.5 mg/kg, iv; type: ADME, organism-based; parameters: dose 0.5 mg/kg, route intravenous; details: in vivo
How it was run: (§2)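 Male rats received a single intravenous dose of 0.5 mg/kg. Mean clearance, steady-state volume of distribution and half-life were reported.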

[5] = Volume of distribution at steady state in rat at 0.5 mg/kg, iv; type: ADME, organism-based; parameters: dose 0.5 mg/kg, route intravenous; details: in vivo, read-out: Vdss; how it was run: as §2
[6] = Inhibition of TNKS in human DLD1 cells expressing APC mutant assessed as inhibition of super-Topflash reporter gene transcription after 40 to 48 hrs by dual-glo luciferase reporter gene assay; type: cell-based; details: DLD-1
How it was run: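 DLD-1 cells carried an 8× TCF-driven firefly luciferase and an EF1a-driven Renilla luciferase, and were seeded at 10 000/well in RPMI with 10% FBS without antibiotics. A 10-point, 3-fold dilution series starting at 10 μM was applied for 40–48 h at 37 °C. Firefly and Renilla activities were read with Dual-Glo reagents.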

[7] = Inhibition of TNKS in human SW480 cells assessed as accumulation of axin-2 into cytoplasmic foci after 24 hrs by Hoechst dye-based assay; details: SW480, 24 h
[8] = (§3) Inhibition of TNKS in human SW480 cells assessed as degradation of total pool of beta-catenin after 40 to 48 hrs; type: cell-based
How it was run: (§4)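 SW480 cells were seeded at 10 000/well in MEMα with 10% HI FBS, GlutaMAX, pyruvate and 10 mM HEPES. They were treated with a 10-point, 3-fold dilution series at 0.1% final DMSO for 40–48 h at 37 °C, then lysed. Total β-catenin was measured by MSD sandwich immunoassay (polyclonal capture, SULFO-TAG mAb detection).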

[9] = Clearance in rat at 0.5 mg/kg, iv; type: ADME, organism-based; parameters: dose 0.5 mg/kg, route intravenous; details: in vivo; how it was run: as §2
[10] = Fraction unbound in mouse plasma at 5 uM after 5 hrs by equilibrium dialysis method; type: ADME, cell-free
How it was run: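 Mouse plasma was spiked to a final 5 μM and equilibrium-dialyzed against plasma water (ultrafiltrate) for 5 h at 37 °C in a CO2 incubator, using a rapid equilibrium dialysis device. Fraction unbound was determined in duplicate.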

[11] = Half life in CD-1 mouse plasma at 1 uM by LC-MS/MS analysis; type: ADME, cell-free
How it was run: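 Lithium-heparinized CD-1 mouse plasma was spiked with 1 μM substrate and incubated at 37 °C for 3 h, sampling at 0, 0.167, 1, 2 and 3 h (n = 2). Samples underwent acetonitrile protein precipitation with tolbutamide as internal standard. Analysis was by reversed-phase UPLC-ESI-MS/MS in MRM mode.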

[12] = test system: SW480; assay: as §3; type: cell-based; details: dose or concentration not given here; how it was run: as §4
[13] = molecular target: T1, Poly [ADP-ribose] polymerase tankyrase-1 (Homo sapiens, UniProt O95271); assay: Inhibition of 6x-His-tagged TNKS1 (unknown origin) after 60 mins
T1 sequence (O95271 whole entry): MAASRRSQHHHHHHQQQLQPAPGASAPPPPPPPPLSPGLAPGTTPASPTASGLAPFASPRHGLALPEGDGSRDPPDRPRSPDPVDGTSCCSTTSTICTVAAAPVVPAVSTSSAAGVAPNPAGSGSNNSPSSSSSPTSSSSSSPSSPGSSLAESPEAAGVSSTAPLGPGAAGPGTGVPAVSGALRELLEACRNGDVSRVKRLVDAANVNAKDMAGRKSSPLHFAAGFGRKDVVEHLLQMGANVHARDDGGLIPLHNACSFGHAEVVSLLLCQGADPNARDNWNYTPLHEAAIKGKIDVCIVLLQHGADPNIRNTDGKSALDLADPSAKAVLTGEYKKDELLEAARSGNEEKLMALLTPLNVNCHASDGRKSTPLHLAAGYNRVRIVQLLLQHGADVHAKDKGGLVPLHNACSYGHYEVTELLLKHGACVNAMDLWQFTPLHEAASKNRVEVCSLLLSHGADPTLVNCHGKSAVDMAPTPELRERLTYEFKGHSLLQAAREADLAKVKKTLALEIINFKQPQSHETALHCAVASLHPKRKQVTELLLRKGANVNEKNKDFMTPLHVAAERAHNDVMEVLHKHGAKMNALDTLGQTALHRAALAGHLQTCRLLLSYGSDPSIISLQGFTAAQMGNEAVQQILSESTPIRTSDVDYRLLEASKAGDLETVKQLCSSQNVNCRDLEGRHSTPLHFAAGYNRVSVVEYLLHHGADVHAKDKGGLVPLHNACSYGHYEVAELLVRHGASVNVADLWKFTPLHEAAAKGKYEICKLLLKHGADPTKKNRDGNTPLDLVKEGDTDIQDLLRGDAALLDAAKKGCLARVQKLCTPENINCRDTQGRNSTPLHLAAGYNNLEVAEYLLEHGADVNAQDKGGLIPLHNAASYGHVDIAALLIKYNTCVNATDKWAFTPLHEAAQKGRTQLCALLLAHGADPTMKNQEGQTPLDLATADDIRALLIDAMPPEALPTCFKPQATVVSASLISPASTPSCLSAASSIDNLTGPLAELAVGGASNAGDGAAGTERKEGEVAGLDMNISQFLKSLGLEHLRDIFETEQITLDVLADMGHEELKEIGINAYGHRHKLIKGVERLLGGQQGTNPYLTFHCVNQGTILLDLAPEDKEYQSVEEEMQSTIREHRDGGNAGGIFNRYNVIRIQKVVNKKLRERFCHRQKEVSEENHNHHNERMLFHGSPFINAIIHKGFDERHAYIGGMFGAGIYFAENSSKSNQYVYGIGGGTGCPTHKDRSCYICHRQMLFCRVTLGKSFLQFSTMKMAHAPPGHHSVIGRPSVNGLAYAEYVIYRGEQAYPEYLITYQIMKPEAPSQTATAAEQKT

[14] = Solubility in fasted state simulated intestinal fluid at pH 6.8; type: ADME
[15] = Volume of distribution at steady state in rat at 5 mg/kg, iv; type: ADME, organism-based; parameters: dose 5 mg/kg, route intravenous; details: in vivo, read-out: Vdss
[16] = Half life in rat at 5 mg/kg, iv; type: ADME, organism-based; parameters: dose 5 mg/kg, route intravenous; details: in vivo
[17] = test system: Rattus norvegicus; assay: Clearance in rat at 5 mg/kg, iv; type: ADME, organism-based; parameters: dose 5 mg/kg, route intravenous; details: in vivo
[18] = test system: Rattus norvegicus; assay: AUC (infinity) in rat at 5 mg/kg, iv; type: ADME, organism-based, Plasma; parameters: time infinity, dose 5 mg/kg, route intravenous; details: in vivo
[19] = test system: Plasma; assay: Unbound plasma concentration in athymic nude mouse xenografted with human DLD1 cells at 50 mg/kg, po qd administered for 3 days measured 24 hrs post last dose; type: ADME, organism-based, DLD-1; parameters: dose 50 mg/kg, route oral; details: in vivo
How it was run: (§5)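 Athymic nude mice carried subcutaneous DLD-1 tumors engineered with a Wnt-responsive STF firefly luciferase and a constitutive Renilla luciferase. At about 250 mm³, mice were randomized (n = 4 per group) and dosed orally once daily for 3 days at 10 or 50 mg/kg, or with vehicle. Tumor axin2 was measured by MSD immunoassay. STF was read by Dual-Glo, firefly normalized to Renilla. Plasma was taken for exposure.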

[20] = test system: Mus musculus; assay: Ex vivo inhibition of TNKS in tumor of athymic nude mouse xenografted with human DLD1 cells assessed as inhibition of super-Topflash reporter gene transcription at 50 mg/kg, po qd administered for 3 days measured 24 hrs post last dose by dual-glo luciferase reporter gene assay relative to control; type: functional; details: DLD-1; how it was run: as §5
[21] = test system: Mus musculus; assay: Ex vivo inhibition of TNKS in tumor of athymic nude mouse xenografted with human DLD1 cells assessed as inhibition of super-Topflash reporter gene transcription at 10 mg/kg, po qd administered for 3 days measured 24 hrs post last dose by dual-glo luciferase reporter gene assay relative to control; type: functional; details: DLD-1; how it was run: as §5
[22] = Oral bioavailability in rat at 2 mg/kg; type: ADME, organism-based; details: in vivo
[23] = Intrinsic clearance in rat liver microsomes at 1 uM after 30 mins; type: ADME; details: read-out: CLH
How it was run: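 Substrate depletion in rat liver microsomes: 0.25 mg protein/mL, 1 mM NADPH and 2 mM MgCl2 in 50 mM potassium phosphate, pH 7.4, prewarmed to 37 °C. Test compound was added to a final 1 μM, and parent loss was measured after 30 min at 37 °C.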

Structure (SMILES) | Tmax [1] [min] | AUC(0-inf) [2] [µM·h] | Cmax [3] [µM] | half-life [4] [min] | Vd [5] [L/kg] | IC50 [6] [nM] | EC50 [7] [nM] | IC50 [8] [nM] | clearance [9] [mL/min/kg] | fraction unbound at 5 h, 5 µM [10] | half-life at 1 µM [11] [min] | IC50 [13] [nM] | solubility [14] [µg/mL] | Cp(f) [19] [µM] | inhibition in vivo at 50 mg/kg [20] [%] | inhibition in vivo at 10 mg/kg [21] [%] | bioavailability [22] [%] | also measured
O=C(CCSc1nc2ccccc2c(=O)[nH]1)N[C@H]1CC[C@H](Oc2ccncc2)CC1 | 40.2 | 11.5 | 7 | 42 | 0.4 | 0.7 | 6.8 | 6.9 | 11 | 0.032 | – | – | – | – | – | – | – | –
Cn1nc(-c2ccc(NC(=O)CCc3nc4ccccc4c(=O)[nH]3)cc2)c2ccccc21 | – | – | – | – | – | – | – | – | – | – | > 1000 | 400 | – | – | – | – | – | inhibition [12]: > 50%
COc1ccccc1NC(=O)c1ccc(NC(=O)CCc2nc3ccccc3c(=O)[nH]2)cc1 | – | – | – | – | – | – | – | 160 | – | – | 40 | 10 | 6.6 (≈ 14.9 µM) | – | – | – | – | Vd [15]: 4.69 L/kg; half-life [16]: 22.2 min; CL [17]: 182 mL/min/kg; AUC [18]: 0.11 µM·h
O=C(CCSc1nc2ccccc2c(=O)[nH]1)N[C@H]1CC[C@H](c2nnc(-c3ccccc3)o2)CC1 | 34.8 | 49.5 | 18.7 | 108 | 0.7 | 0.6 | 3.9 | 4 | 13.8 | 0.017 | – | – | 7 (≈ 14.7 µM) | 0.013 | 58 | 51 | 13 | microsomal CLint at 1 µM [23]: 57 µL/min/mg
N#Cc1ccc(O[C@H]2CC[C@H](NC(=O)CCSc3nc4ccccc4c(=O)[nH]3)CC2)cc1 | 90 | 141 | 24.2 | 168 | 0.32 | 0.3 | 4 | 1.9 | 2 | 0.006 | – | – | – | 0.009 | 79 | 70 | 21 | –

Reference: ChEMBL document CHEMBL3108694, “Development of novel dual binders as potent, selective, and orally bioavailable tankyrase inhibitors” (J Med Chem, 2013)
